Reference: ChEMBL document CHEMBL1123267, “Synthesis and radioprotective activity of new cysteamine and cystamine derivatives” (J Med Chem, 1986)

What was measured:
[1] = Lethal dose in mice (LD50); type: toxicity, organism-based; details: mouse, in vivo
Procedure, shortened: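 Compounds were dissolved in distilled water and the dose range was set in a preliminary study. Five groups of 10 mice then received different doses within that range. LD50 was derived by Probit analysis.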

[2] = system: Mus musculus; test: Radioprotective effects in mice when administered i.p. at 12.5% LD50, 15 min prior to whole body radiation.; type: functional
Procedure, shortened: (§1)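 Mice in groups of 20 were given the compound i.p., dissolved in distilled water. Whole-body irradiation was from a 60Co γ source at 0.65 Gy/min. First dose was the control LD100/30 days (9 Gy males, 9.5 Gy females) or that dose + 2 Gy, then a dose series. Irradiation LD50/30-day was found by the Karber method. DRF = treated LD50/30 ÷ solvent-control LD50/30.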

[3] = system: Mus musculus; test: Radioprotective effects in mice when administered i.p. at 50% LD50, 15 min prior to whole body radiation.; type: functional; procedure, shortened: as §1
[4] = system: Mus musculus; test: Radioprotective effects in mice when administered i.p. at 50% LD50, 2 hr prior to whole body radiation.; type: functional; procedure, shortened: as §1
[5] = system: Mus musculus; test: Compound was tested for radioprotective activity when injected intraperitoneally with a dose equal to one-eighth of its LD50, 15 min before whole-body irradiation.; type: functional; procedure, shortened: as §1

Structure (SMILES) | LD50 [1] [mg/kg] | DRF [2] | DRF [3] | DRF [4] | DRF [5]
Br.Br.NCCC(=O)NCCSSCCNC(=O)CCN | 350 | 1 | 1 | 1 | 
CC(=O)SCCN.Cl | 500 | 1 | 1.05 | 1.05 | 
NCCCNCCSP(=O)(O)O [AMIFOSTINE] | 950 | 1.5 | 2.7 | >1.3 | 
Br.CC(=O)SCCNC(=O)[C@H](C)N | 1500 | 1 | 1.4 | 1.2 | 
Br.Br.NCCCC(=O)NCCSSCCNC(=O)CCCN | 300 | 1 | 1 | 1 | 
NCC(=O)NCCSC(=O)C(Cl)(Cl)Cl.O=C(O)C(F)(F)F | 700 |  | 1.05 | 1 | 1
Br.CC(=O)SCCNC(=O)CCCN | 800 | 1 | 1.1 |  | 
CC(=O)NCCSC(=O)CN.O=C(O)C(F)(F)F | 1000 | 1 | 1.2 | 1 | 
NCC(=O)NCCSSCCNC(=O)CN.O=C(O)C(F)(F)F.O=C(O)C(F)(F)F | 1500 | 1.2 | 1.55 | 1.1 | 
Br.CC(C)(C)C(=O)SCCNC(=O)CN | 1200 | 1 | 1.05 | 1 | 
C[C@H](N)C(=O)NCCSSCCNC(=O)[C@@H](C)N.O=C(O)C(F)(F)F.O=C(O)C(F)(F)F | 1200 | 1 | 1.4 | 1.1 | 
CC(=O)SCCNC(=O)[C@H](C)N.O=C(O)C(F)(F)F | 1250 | 1 | 1.4 | 1 | 
CC(=O)SCCNC(=O)CN.O=C(O)C(F)(F)F | 1500 | 1 | 1.4 | 1 | 
NCC(=O)NCCSC(=O)CCl.O=C(O)C(F)(F)F | 550 | 1 | 1 | 1 | 
NCC(=O)NCCSC(=O)C(Cl)Cl.O=C(O)C(F)(F)F | 800 | 1 | 1.1 | 1 | 
Br.CCC(=O)SCCNC(=O)CN | 1500 | 1 | 1.2 | 1 | 
Br.CC(=O)SCCNC(=O)CCN | 400 | 1 | 1 | 1 | 
Br.CC(=O)SCCNC(=O)CN | 1500 | 1 | 1.4 | 1 | 
Br.CC(=O)NCCSC(=O)CN | 600 | 1 | 1.1 | 1 | 
Br.Br.NCC(=O)NCCSSCCNC(=O)CN | 1500 | 1 | 1.4 | 1 | 
Br.Br.C[C@H](N)C(=O)NCCSSCCNC(=O)[C@@H](C)N | 800 | 1 | 1 | 1 | 
